Measurements gathered from unrelated publications.
Protocols differ between the studies behind these lines.
Target: Serine/threonine-protein kinase Chk1 (CHEK1, Homo sapiens, UniProt O14757)
Residues used in one study (O14757 1-476): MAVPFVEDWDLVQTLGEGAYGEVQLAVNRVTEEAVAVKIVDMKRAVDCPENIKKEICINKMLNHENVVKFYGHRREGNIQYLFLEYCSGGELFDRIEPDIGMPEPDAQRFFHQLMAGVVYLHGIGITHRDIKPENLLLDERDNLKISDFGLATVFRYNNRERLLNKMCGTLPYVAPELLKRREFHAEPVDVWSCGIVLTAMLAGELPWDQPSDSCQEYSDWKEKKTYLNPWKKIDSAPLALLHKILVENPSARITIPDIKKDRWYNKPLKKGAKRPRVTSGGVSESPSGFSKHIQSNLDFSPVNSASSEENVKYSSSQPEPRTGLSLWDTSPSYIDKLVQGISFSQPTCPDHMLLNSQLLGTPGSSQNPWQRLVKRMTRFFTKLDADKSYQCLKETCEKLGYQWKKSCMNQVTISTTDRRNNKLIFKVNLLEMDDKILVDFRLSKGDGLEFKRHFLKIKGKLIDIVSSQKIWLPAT

CCS(=O)(=O)c1cc2cc(C[C@](O)(CC(C)(C)c3ccc(F)cc3C(N)=O)C(F)(F)F)[nH]c2cn1  remaining binding (cell-free assay, competition with immobilised ligand; 1 µM): 97%
CC(C)(O)[C@H]1CC[C@H](Nc2ccc3ncc(-c4cccc(C(F)(F)F)c4)n3n2)CC1  remaining activity (enzyme activity, inhibitor; 1 µM): 94.2%
CC(C)(C)C(=O)c1sc(NC2CCCCC2)nc1N  remaining activity (enzyme activity, inhibitor; 10 µM): 80%
O=C1Nc2ccc(Cl)cc2C1=Cc1cc(Cl)c(O)c(Cl)c1  remaining signal (cell-free assay; 0.5 µM): 86.4%
FC(F)c1nc2ccccc2n1-c1nc(N2CCOCC2)nc(N2CCOCC2)n1  remaining activity (enzyme activity, inhibitor; 10 µM): 90%
Nc1c(C(=O)NCc2ccc(C(=O)NCCCC3CCCCC3)cc2)cnn1-c1ccccc1  remaining binding (cell-free assay, competition with immobilised ligand; 0.1 µM): 100%
C[S+]([O-])c1ccc(-c2nc(-c3ccncc3)c(-c3ccc(F)cc3)[nH]2)cc1 (stereo not drawn)  remaining signal (cell-free assay; 0.5 µM): 97.3%
N#CC1(c2ccccn2)CCN(Cc2cc(C(=O)N3CCCC3)c(=O)n3ccccc23)CC1  remaining binding (cell-free assay, competition with immobilised ligand; 1 µM): 90%
Nc1nc(NC2CCCCC2)sc1C(=O)c1ccccc1  remaining activity (enzyme activity, inhibitor; 10 µM): 96%
CNC(=O)Nc1ccc2c(c1)[C@@]1(CC2)OC(=O)N(CC(=O)N(Cc2ccc(F)cc2)[C@@H](C)C(F)(F)F)C1=O  remaining binding (cell-free assay, competition with immobilised ligand; 1 µM): 100%
COc1cc(/C=C/C(=O)CC(=O)/C=C/c2ccc(O)c(OC)c2)ccc1O  activity vs control (enzyme activity, inhibitor; 1 µM): 57%
O=C1NC(=O)c2cc(Nc3ccc(F)cc3)c(Nc3ccc(F)cc3)cc21  remaining signal (cell-free assay; 0.5 µM): 104%
CC(C)(C)c1nc(-c2cccc(NS(=O)(=O)c3c(F)cccc3F)c2F)c(-c2ccnc(N)n2)s1  remaining activity (enzyme activity, inhibitor, radiometric; 1 µM): 100%
Cc1nccc(COC(=O)N2C[C@@H]3[C@@H](CNC(=O)c4ccc5[nH]nnc5c4)[C@@H]3C2)n1  remaining binding (cell-free assay, competition with immobilised ligand; 1 µM): 100%
C#Cc1cccc(Nc2ncnc3cc(OCCOC)c(OCCOC)cc23)c1  remaining signal (cell-free assay; 0.5 µM): 95.1%
CN(C)C1CCN(CC#Cc2nn(C3CCCC3)c3nc(NCc4ccccc4)ncc23)C1 (stereo not drawn)  inhibition (enzyme activity, inhibitor, FRET; 0.1 µM): 2%
Cc1ccc(C(=O)Nc2ccc(CN3CCN(C)CC3)c(C(F)(F)F)c2)cc1C#Cc1cnc2cccnn12  remaining activity (enzyme activity, inhibitor; 23.5 nM): 96%
CO[C@@H](C)c1c(Nc2ccc([C@@H](N(C)C(=O)C3CCS(=O)(=O)CC3)C(F)(F)F)cc2)cnc2cc(Cl)nn12  remaining binding (cell-free assay, competition with immobilised ligand; 1 µM): 95%
COc1cc(Nc2cnc(C#N)c(O[C@H](C)CN(C)C)n2)ncc1-c1cnn(C)c1  remaining activity (enzyme activity, inhibitor, radiometric; 10 µM): 6%
O=C(Nc1cnn(-c2csc(C(=O)NC3COC3)c2)c1)Nc1ccccc1Cl  remaining activity (enzyme activity, inhibitor; 5 µM): 98.7%
C[C@@H](c1cccc(C#N)c1)n1cc(Cl)cc(C(N)=O)c1=N  remaining binding (cell-free assay, competition with immobilised ligand; 1 µM): 100%
Cn1c(=O)n(-c2ccc(C(C)(C)C#N)cc2)c2c3cc(-c4cnc5ccccc5c4)ccc3ncc21  remaining activity (enzyme activity, inhibitor; 10 µM): 146%
N#CCCc1ccc2c(c1)-c1[nH]c3ccc([N+](=O)[O-])cc3c1CC(=O)N2  remaining signal (cell-free assay; 0.5 µM): 45.1%
COc1cc(Cl)c(C(=O)N[C@@H](CN[C@H]2CC[C@@H](N)CC2)Cc2ccc(C#N)cc2)cc1-c1ccc(CN[C@H](C)c2ccc(C)cc2)o1  remaining activity (enzyme activity, inhibitor; 1 µM): 100%
